Experimental data: ChEMBL document CHEMBL1129727, “Chiral pyrrolo[2,3-d]pyrimidine and pyrimido[4,5-b]indole derivatives: structure-activity relationships of potent, highly stereoselective A1-adenosine receptor antagonists” (J Med Chem, 1996)
Converted amounts (≈) assume the structure as drawn.

Columns and labels:
Adenosine receptor A1 = target: T1, Adenosine receptor A1 (Rattus norvegicus, UniProt P25099); assay: Radioligand binding assay for [3H]-PIA affinity towards Adenosine A1 receptor of rat cerebral cortical membrane
T1 sequence (P25099 whole entry): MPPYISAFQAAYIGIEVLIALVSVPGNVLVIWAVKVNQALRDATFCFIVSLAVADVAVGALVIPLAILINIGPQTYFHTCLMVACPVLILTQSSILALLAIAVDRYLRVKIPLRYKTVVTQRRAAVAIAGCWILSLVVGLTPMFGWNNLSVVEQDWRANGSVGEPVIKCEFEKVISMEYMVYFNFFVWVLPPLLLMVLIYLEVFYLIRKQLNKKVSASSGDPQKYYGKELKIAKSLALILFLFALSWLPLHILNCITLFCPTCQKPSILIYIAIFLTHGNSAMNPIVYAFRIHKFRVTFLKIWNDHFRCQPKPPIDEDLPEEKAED
Method in brief: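 Rat cerebral cortical membranes incubated with [3H]-(R)-PIA. Nonspecific binding defined with 10 μM 2-chloroadenosine. Five to six test concentrations, each in triplicate, in at least three separate experiments. Ki calculated from inhibition of binding.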

Adenosine receptor A2a = Adenosine receptor A2a (Rattus norvegicus, UniProt P30543); assay: Radioligand binding assay for [3H]NECA affinity towards adenosine A2A receptor of rat striatum; assay type: tissue-based
Method in brief: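 Rat striatal membranes incubated with [3H]NECA. 50 nM N6-cyclopentyladenosine present to block A1 sites. Nonspecific binding defined with 5 mM theophylline. Five to six test concentrations, each in triplicate, in at least two separate experiments. Ki derived from inhibition of binding.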

[1] = target: Adenosine receptors; A1 & A2 (Rattus norvegicus) (UniProt P29276+P25099+P30543); assay: Selectivity ratio between A1 and A2-receptors estimated as A2/A1; assay type: protein assay
[2] = Solubility in 50 mM TRIS-HCl buffer containing 1% DMSO, pH 7.4; assay type: physicochemical; details: read-out: S
Method in brief: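 Bruns–Fergus biochemical method. 10 mM DMSO stock diluted 1:100 into 50 mM Tris-HCl pH 7.4, shaken overnight at room temperature, centrifuged and filtered through cotton. Serial dilutions of the saturated supernatant tested in an A1 [3H]CHA binding assay (KD 1 nM).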

[3] = Solubility in 50 mM TRIS-HCl buffer containing 2.5% DMSO, pH 7.4; assay type: physicochemical; details: read-out: S
Method in brief: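 A 10 mM DMSO stock was diluted 1:40 into 50 mM TRIS-HCl, pH 7.4 (2.5% DMSO), then shaken overnight at room temperature to equilibrium. After centrifugation, the supernatant was filtered and serially diluted. Dilutions were tested in an A1 binding assay with [3H]CHA (KD 1 nM).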

[4] = Partition coefficient (logP); assay type: physicochemical; details: octanol/water
[5] = target: T2, Adenosine receptor A3 (Rattus norvegicus) (UniProt P28647); assay: Percent inhibition of binding to rat Adenosine A3 receptor at 10 uM
T2 sequence (whole entry): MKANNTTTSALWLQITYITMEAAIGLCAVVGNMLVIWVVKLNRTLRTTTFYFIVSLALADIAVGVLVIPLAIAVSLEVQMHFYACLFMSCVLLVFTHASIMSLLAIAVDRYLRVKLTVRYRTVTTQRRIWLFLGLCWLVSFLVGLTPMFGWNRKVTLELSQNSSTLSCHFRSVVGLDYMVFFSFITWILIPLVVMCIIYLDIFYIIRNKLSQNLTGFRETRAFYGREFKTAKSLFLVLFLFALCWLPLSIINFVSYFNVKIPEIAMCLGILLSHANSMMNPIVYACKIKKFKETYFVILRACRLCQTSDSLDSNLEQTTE

[6] = target: T3, Adenosine receptor A2b (Rattus norvegicus) (UniProt P29276); assay: Antagonistic binding affinity for rat Adenosine A2B receptor
T3 sequence (whole entry): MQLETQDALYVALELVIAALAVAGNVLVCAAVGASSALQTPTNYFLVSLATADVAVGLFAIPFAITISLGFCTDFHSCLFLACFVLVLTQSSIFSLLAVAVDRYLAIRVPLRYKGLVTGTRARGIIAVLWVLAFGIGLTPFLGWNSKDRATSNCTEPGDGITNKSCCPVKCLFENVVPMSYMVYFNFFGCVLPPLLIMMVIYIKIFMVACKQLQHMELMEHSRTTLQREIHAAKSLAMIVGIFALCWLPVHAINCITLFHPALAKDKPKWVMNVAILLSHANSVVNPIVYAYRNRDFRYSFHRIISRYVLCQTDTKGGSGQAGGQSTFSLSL

[7] = target: Adenosine receptor A2a (Rattus norvegicus) (UniProt P30543); assay: Antagonism of NECA-stimulated adenylate cyclase at Adenosine A2A receptor in rat PC12 cell membranes
Chain of Adenosine receptor A2a (Rattus norvegicus) (P30543 whole entry): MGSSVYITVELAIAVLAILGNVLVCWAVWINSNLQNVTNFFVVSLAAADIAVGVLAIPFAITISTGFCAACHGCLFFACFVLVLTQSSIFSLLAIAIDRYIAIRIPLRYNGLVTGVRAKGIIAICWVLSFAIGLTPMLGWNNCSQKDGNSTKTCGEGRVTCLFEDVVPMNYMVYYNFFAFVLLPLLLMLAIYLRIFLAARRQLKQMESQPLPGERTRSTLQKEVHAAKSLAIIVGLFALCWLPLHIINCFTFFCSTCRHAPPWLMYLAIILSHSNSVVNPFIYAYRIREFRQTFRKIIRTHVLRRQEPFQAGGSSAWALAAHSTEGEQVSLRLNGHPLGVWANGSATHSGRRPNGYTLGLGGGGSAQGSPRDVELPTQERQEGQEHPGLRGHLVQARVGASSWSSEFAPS

Chain of Adenosine receptor A2a (P30543 whole entry): as above
Chain of Adenosine receptors; A1 & A2 (Rattus norvegicus) (P30543 whole entry, looked up, one chain of several): as the sequence (P30543 whole entry) above

C[C@@H](c1ccccc1)n1c2ccccc2c2c(O)nc(-c3ccccc3)nc21
Ki (Adenosine receptor A1): > 30 µM
Ki (Adenosine receptor A2a): > 30 µM

CC(c1ccccc1)n1c2ccccc2c2c(N)ncnc21 (configuration not stated)
Ki (Adenosine receptor A1): 1.13 µM
Ki (Adenosine receptor A2a): 27.7 µM
Selectivity ratio [1]: 25

Cc1c(C)n([C@@H](C)c2ccccc2)c2nc(-c3cccc(Cl)c3)nc(N)c12
Ki (Adenosine receptor A1): 0.485 µM
Ki (Adenosine receptor A2a): > 30 µM
Selectivity ratio [1]: > 62

Cc1nc2nc(-c3ccccc3)[nH]c(N[C@@H](C)c3ccccc3)c-2c1C
Selectivity [1]: > 47

Cc1c(C)n([C@H](C)c2ccccc2)c2nc(-c3ccc(Cl)cc3)nc(N)c12
solubility [2]: 2.2 µM (≈ 0.829 µg/mL)
solubility [3]: 7.2 µM (≈ 2.71 µg/mL)
Ki (Adenosine receptor A1): 0.05 µM
Ki (Adenosine receptor A2a): > 30 µM
Selectivity ratio [1]: > 600

Cc1c(C)n([C@@H](C)c2ccccc2)c2ncnc(N[C@@H](C)c3ccccc3)c12
Ki (Adenosine receptor A2a): > 30 µM

Cc1[nH]c2nc(-c3ccccc3)nc(N[C@@H](C)c3ccccc3)c2c1C
Ki (Adenosine receptor A1): 0.64 µM
Ki (Adenosine receptor A2a): > 30 µM

Cc1c(C)n([C@@H](C)c2ccccc2)c2nc(-c3ccccc3)nc(N)c12
solubility [2]: 0.26 µM (≈ 0.089 µg/mL)
Ki (Adenosine receptor A1): 0.0047 µM
Ki (Adenosine receptor A2a): 3.71 µM
Selectivity ratio [1]: 789

C[C@@H](c1ccccc1)n1c2ccccc2c2c(N)nc(-c3ccccc3)nc21
Ki (Adenosine receptor A1): 0.064 µM
Ki (Adenosine receptor A2a): > 30 µM

COc1ccc(-c2nc(N)c3c(C)c(C)n([C@H](C)c4ccccc4)c3n2)cc1
Ki (Adenosine receptor A1): 0.101 µM
Ki (Adenosine receptor A2a): > 10 µM
Selectivity ratio [1]: > 99

Cc1c(C)n([C@@H](C)c2ccccc2)c2nc(-c3ccc(Cl)cc3)[nH]c(=O)c12
Ki (Adenosine receptor A1): > 30 µM
Ki (Adenosine receptor A2a): > 30 µM

C[C@H](c1ccccc1)n1c2ccccc2c2c(N)nc(-c3ccccc3)nc21
solubility [2]: 0.48 µM (≈ 0.175 µg/mL)
solubility [3]: 1.5 µM (≈ 0.547 µg/mL)
Ki (Adenosine receptor A1): 0.0026 µM
Ki (Adenosine receptor A2a): 6.2 µM

Cc1c(C)n([C@H](C)c2ccccc2)c2nc(-c3ccccc3Cl)nc(N)c12
Ki (Adenosine receptor A1): 0.0096 µM
Ki (Adenosine receptor A2a): 5.2 µM
Selectivity ratio [1]: 537

Cc1c(C)n([C@@H](C)c2ccccc2)c2nc(-c3ccc(Cl)c(Cl)c3)nc(N)c12
Ki (Adenosine receptor A1): 1.8 µM
Selectivity ratio [1]: > 17

C[C@H](c1ccccc1)N1C(=O)C2(CCCC2)c2c(O)nc(-c3ccccc3)nc21
Ki (Adenosine receptor A1): > 30 µM
Ki (Adenosine receptor A2a): > 30 µM

Nc1nc(-c2ccccc2)nc2c1c1ccccc1n2-c1ccccc1
Ki (Adenosine receptor A1): 0.022 µM
Ki (Adenosine receptor A2a): 8.3 µM
Selectivity [1]: 377

O=C1N(c2ccccc2)c2ncnc(O)c2C12CCCC2
Selectivity [1]: 13

Cc1ccc([C@@H](C)n2c3ccccc3c3c(N)nc(-c4ccccc4)nc32)cc1
Ki (Adenosine receptor A1): 0.014 µM
Ki (Adenosine receptor A2a): 21.4 µM
Selectivity ratio [1]: 1530

Cc1ccc([C@H](C)n2c3ccccc3c3c(N)nc(-c4ccccc4)nc32)cc1
Ki (Adenosine receptor A1): 0.297 µM
Ki (Adenosine receptor A2a): > 30 µM
Selectivity ratio [1]: > 101

O=C1N(c2ccccc2)c2nc[nH]c(=O)c2C12CCCC2
Ki (Adenosine receptor A1): 1.3 µM
Ki (Adenosine receptor A2a): 17.2 µM

CC(c1ccccc1)N1C(=O)C2(CCCC2)c2c(O)ncnc21 (configuration not stated)
Ki (Adenosine receptor A2a): 88.4 µM
Selectivity [1]: 26

Cc1c(C)n([C@H](C)c2ccccc2)c2nc(-c3ccccc3)nc(N)c12
Ki (Adenosine receptor A1): 0.165 µM
Ki (Adenosine receptor A2a): 81 µM
Selectivity ratio [1]: 490

Cc1c(C)n([C@H](C)c2ccccc2)c2nc(-c3ccccc3)nc(O)c12
Ki (Adenosine receptor A1): 2.98 µM
Ki (Adenosine receptor A2a): > 30 µM
Selectivity [1]: > 10

Cc1c(C)n([C@H](C)c2ccccc2)c2nc(-c3ccc(Cl)c(Cl)c3)nc(N)c12
Ki (Adenosine receptor A1): 0.33 µM
Ki (Adenosine receptor A2a): > 30 µM
Selectivity ratio [1]: > 91

Cc1nc2nc(-c3ccccc3)[nH]c(N[C@H](C)c3ccccc3)c-2c1C
solubility [2]: 1.5 µM (≈ 0.514 µg/mL)
solubility [3]: 5.9 µM (≈ 2.02 µg/mL)
logP [4]: 3.5
Ki (Adenosine receptor A1): 0.0067 µM
Ki (Adenosine receptor A2a): > 30 µM
Selectivity [1]: > 4480

O=C1Nc2nc[nH]c(=O)c2C12CCCC2
Ki (Adenosine receptor A1): 127 µM
Ki (Adenosine receptor A2a): 346 µM

O=C1Nc2ncnc(O)c2C12CCCC2
Selectivity [1]: 2.7

COc1cccc(-c2nc(N)c3c(C)c(C)n([C@H](C)c4ccccc4)c3n2)c1
Ki (Adenosine receptor A1): 0.083 µM
Ki (Adenosine receptor A2a): > 10 µM
Selectivity ratio [1]: > 120

C[C@H](c1ccccc1)n1c2ccccc2c2c(O)nc(-c3ccccc3)nc21
Ki (Adenosine receptor A1): > 30 µM
Ki (Adenosine receptor A2a): > 30 µM

Cc1c(C)n([C@H](C)c2ccccc2)c2ncnc(N[C@H](C)c3ccccc3)c12
Ki (Adenosine receptor A2a): > 30 µM

Oc1ncnc2c1c1ccccc1n2-c1ccccc1
inhibition [5]: < 20%
Kb [6]: 3.4 µM
Kb [7]: 2.5 µM

Cc1c(C)n([C@@H](C)c2ccccc2)c2nc(-c3ccccc3Cl)nc(N)c12
Ki (Adenosine receptor A1): 0.273 µM
Ki (Adenosine receptor A2a): > 30 µM
Selectivity ratio [1]: > 110

Cc1c(C)n([C@@H](C)c2ccccc2)c2nc(-c3ccc(Cl)cc3)nc(N)c12
Ki (Adenosine receptor A1): 0.878 µM
Ki (Adenosine receptor A2a): > 30 µM
Selectivity ratio [1]: > 34

C[C@@H](Cc1ccccc1)n1c2ccccc2c2c(N)nc(-c3ccccc3)nc21
Ki (Adenosine receptor A1): 0.32 µM
Ki (Adenosine receptor A2a): > 30 µM
Selectivity ratio [1]: > 94

Cc1c(C)n([C@H](C)c2ccccc2)c2nc(-c3ccc(Cl)cc3)nc(O)c12
Ki (Adenosine receptor A1): > 30 µM
Ki (Adenosine receptor A2a): > 30 µM

Cc1c(C)n([C@@H](C)c2ccccc2)c2nc(-c3ccccc3)[nH]c(=O)c12
Ki (Adenosine receptor A1): > 30 µM
Ki (Adenosine receptor A2a): > 30 µM

Cc1c(C)n([C@H](C)c2ccccc2)c2nc(-c3cccc(Cl)c3)nc(N)c12
solubility [2]: 2.8 µM (≈ 1.06 µg/mL)
Ki (Adenosine receptor A1): 0.0076 µM
Ki (Adenosine receptor A2a): 16.3 µM
Selectivity ratio [1]: 2140
